Measurements from ChEMBL document CHEMBL1165985, “Dihydro-beta-agarofuran sesquiterpenes and pentacyclic triterpenoids from the root bark of Osyris lanceolata” (2010).
Activity calls are given as the source filed them. The calls are words filed in the database; no cut-off is given here.

What was measured:
Candida albicans = experiment: Antimicrobial activity against Candida albicans ATCC 10231 by agar overlay technique; format: functional
Outline: (§1)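 Adapted agar overlay technique. Strains came from a university microbiology collection. Media were nutrient broth, nutrient agar, mycological peptone and Sabouraud dextrose agar.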

Staphylococcus aureus [1] = experiment: Antimicrobial activity against Staphylococcus aureus ATCC 9144 by agar overlay technique; format: functional; outline: as §1
Pseudomonas aeruginosa [2] = experiment: Antimicrobial activity against Pseudomonas aeruginosa NCTC 10332 by agar overlay technique; format: functional; outline: as §1
Escherichia coli = experiment: Antimicrobial activity against Escherichia coli ATCC 11229 by agar overlay technique; format: functional; outline: as §1
[3] = tested on: Radical scavenging activity; experiment: Antioxidant activity assessed as DPPH radical scavenging activity after 30 mins; format: functional
Outline: (§2)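 Semiquantitative TLC-based DPPH radical scavenging, followed over an 8 h period with readings at 30 min, 2 h and 8 h. Activity is expressed as the minimum inhibitory quantity (MIQ, µg) on the plate. Run in duplicate.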

[4] = tested on: Radical scavenging activity; experiment: Antioxidant activity assessed as DPPH radical scavenging activity after 8 hrs; format: functional; outline: as §2
Bacillus subtilis [5] = experiment: Antimicrobial activity against Bacillus subtilis ATCC 6633 by agar overlay technique; format: functional; outline: as §1
[6] = tested on: Radical scavenging activity; experiment: Antioxidant activity assessed as DPPH radical scavenging activity after 2 hrs; format: functional; outline: as §2
Staphylococcus aureus [7] = experiment: Antimicrobial activity against Staphylococcus aureus ATCC 9144 at 100 ug by agar overlay technique; format: functional, organism-based
Pseudomonas aeruginosa [8] = experiment: Antimicrobial activity against Pseudomonas aeruginosa NCTC 10332 at 100 ug by agar overlay technique; format: functional, organism-based
Bacillus subtilis [9] = experiment: Antimicrobial activity against Bacillus subtilis ATCC 6633 at 100 ug by agar overlay technique; format: functional, organism-based

Structure (SMILES) | MIC (Candida albicans) | MIC (Staphylococcus aureus [1]) | MIC (Pseudomonas aeruginosa [2]) | MIC (Escherichia coli) | MIC [3] | MIC [4] | MIC (Bacillus subtilis [5]) | MIC [6] | Activity (Staphylococcus aureus [7]) | Activity (Pseudomonas aeruginosa [8]) | Activity (Bacillus subtilis [9])
Clc1ccc(COC(Cn2ccnc2)c2ccc(Cl)cc2Cl)c(Cl)c1 (stereo unspecified) [MICONAZOLE] | 0.001 µg |  |  |  |  |  |  |  |  |  | 
C=C(C)[C@@H]1CC[C@]2(C)[C@H](CC=C3[C@@H]4C[C@](C)(C(=O)O)CC[C@]4(C)CC[C@]32C)[C@@]1(C)CCC(=O)O | 0.001 µg | 0.001 µg | 0.01 µg | 0.01 µg | inactive | 10 µg | 0.01 µg | inactive |  |  | 
CC1=CC(=O)[C@H](OC(=O)c2ccoc2)[C@@]2(C)[C@@H](OC(=O)c3ccoc3)C[C@@H]3C[C@]12OC3(C)C | 10 µg |  |  | 50 µg | inactive | 10 µg |  | 50 µg | inactive | inactive | inactive
C[C@@H]1CC[C@H](OC(=O)c2ccoc2)[C@@]2(C)[C@@H](OC(=O)c3ccoc3)C[C@@H]3C[C@]12OC3(C)C | 0.01 µg | 10 µg | 0.5 µg | 10 µg | inactive | 10 µg | 0.5 µg | 10 µg |  |  | 
C[C@@H]1CC(=O)[C@H](OC(=O)c2ccoc2)[C@@]2(C)[C@@H](OC(=O)c3ccoc3)C[C@@H]3C[C@]12OC3(C)C | 0.5 µg | 50 µg | 10 µg | 10 µg | inactive | 10 µg | 10 µg | 10 µg |  |  | 
C[C@H]1C(=O)CC[C@@H]2[C@]1(C)CC[C@H]1[C@@]2(C)CC[C@@]2(C)[C@H]3C[C@@](C)(C(=O)O)CC[C@]3(C)CC[C@]12C [OCTANDRONIC ACID] | 0.01 µg | 0.5 µg | 0.01 µg | 0.01 µg | inactive | 10 µg | 0.01 µg | inactive |  |  | 
O=C(O)c1cc(O)c(O)c(O)c1 |  |  |  |  | 0.01 µg | 0.01 µg |  | 0.01 µg |  |  | 
O=C(N[C@H](CO)[C@H](O)c1ccc([N+](=O)[O-])cc1)C(Cl)Cl [CHLORAMPHENICOL] |  | 0.001 µg | 0.001 µg | 0.001 µg |  |  | 0.001 µg |  |  |  | 
O=C1O[C@H]([C@@H](O)CO)C(O)=C1O |  |  |  |  | 10 µg | 0.01 µg |  | 0.5 µg |  |  | 
